Series [1] has as its system CHO-2B7. The series can be described thus: Modulation of gamma secretase in CHO-2B7 cells assessed as reduction in amyloid beta 40 level at 20 uM after 5 hrs by MSD ELISA. The series is classed as cell-based. Also noted: scale not given: the % may be the effect or the level left. Particulars: Cricetulus griseus.
The subject of series [2] is Liver microsomes. The series is described as follows: Metabolic stability in human liver microsomes at 1 uM after 60 mins by LC/MS/MS analysis. The note with it: 1 h.
Series [3] can be described thus: Modulation of gamma secretase in CHO-2B7 cells assessed as reduction in amyloid beta 42 level after 5 hrs by MSD ELISA. Type of series: cell-based. Particulars: Cricetulus griseus, CHO-2B7, 5 h.
The nature of series [4]: Modulation of gamma secretase in CHO-2B7 cells assessed as reduction in amyloid beta 40 level after 5 hrs by MSD ELISA. Type of series: cell-based. The note with it: Cricetulus griseus, CHO-2B7, 5 h.
The nature of series [5]: Metabolic stability in human liver microsomes assessed as compound remaining at 1 uM at 60 mins by LC/MS/MS analysis in absence of NADPH. Type of series: ADME, Microsome. The note with it: liver microsomes, read-out: Stability. Put shortly:
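Human liver microsomes were run without NADPH as a qualitative read of susceptibility to enzymatic hydrolysis. The read-out was percent parent remaining at 60 min.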

SMILES strings stand for the structures.

`CCO[C@@H]([C@H]1C[C@@H](C)[C@H]2[C@H](O1)[C@H](O)[C@@]1(C)[C@@H]3CC[C@H]4C(C)(C)[C@@H](OC(=O)N5CCNC(C(F)(F)F)C5)CC[C@@]45C[C@@]35CC[C@]21C)C(C)(C)O` (some centres not stated): in series [1], the Activity amounted to 31%. Moreover, the Stability entry in series [2] is listed as “Stable”. The IC50 in series [3] came out at 390 nM.
On to `CNC(=O)O[C@H](C(C)C)[C@H]1C[C@@H](C)[C@H]2[C@H](O1)[C@H](O)[C@@]1(C)[C@@H]3CC[C@H]4C(C)(C)[C@@H](OC(=O)NC5CNC5)CC[C@@]45C[C@@]35CC[C@]21C`, for which the IC50 stood at 5000 nM in series [4] and 120 nM in series [3]. The remaining at 1 h, 1 µM in series [5] worked out at 110%.
Regarding `CCO[C@@H]([C@H]1C[C@@H](C)[C@H]2[C@H](O1)[C@H](O)[C@@]1(C)[C@@H]3CC[C@H]4C(C)(C)[C@@H](OC(=O)N5CCOCC5)CC[C@@]45C[C@@]35CC[C@]21C)C(C)(C)O`, the figures for the IC50 in series [4] and in series [3] were 2000 nM and 220 nM, respectively. Moreover, the remaining at 1 h, 1 µM in series [5] came out at 77%.
As to `CCO[C@@H]([C@H]1C[C@@H](C)[C@H]2[C@H](O1)[C@H](O)[C@@]1(C)[C@@H]3CC[C@H]4C(C)(C)[C@@H](OC(=O)NC)CC[C@@]45C[C@@]35CC[C@]21C)C(C)(C)O`, the Activity in series [1] was 47%. In addition, the Stability result in series [2] is “Stable”. Besides, in series [3], the IC50 worked out at 360 nM.
Consider `CC(C)O[C@@H]([C@H]1C[C@@H](C)[C@H]2[C@H](O1)[C@H](O)[C@@]1(C)[C@@H]3CC[C@H]4C(C)(C)[C@@H](O[C@H]5CN(C6COC6)CCO5)CC[C@@]45C[C@@]35CC[C@]21C)C(C)(C)O`, for which the figures for the IC50 in series [4] and in series [3] were 2800 nM and 440 nM, respectively. Moreover, in series [5], the remaining at 1 h, 1 µM came to 105%.
As to `C=C(C)CO[C@@H]([C@H]1C[C@@H](C)[C@H]2[C@H](O1)[C@H](O)[C@@]1(C)[C@@H]3CC[C@H]4C(C)(C)[C@@H](O[C@H]5CN(C6COC6)CCO5)CC[C@@]45C[C@@]35CC[C@]21C)C(C)(C)O`, the results for the IC50 in series [4] and in series [3] were 11000 nM and 340 nM, respectively. In addition, in series [5], the remaining at 1 h, 1 µM was found to be 84%.
For `CC(C)CO[C@@H]([C@H]1C[C@@H](C)[C@H]2[C@H](O1)[C@H](O)[C@@]1(C)[C@@H]3CC[C@H]4C(C)(C)[C@@H](O[C@H]5CN(C6COC6)CCO5)CC[C@@]45C[C@@]35CC[C@]21C)C(C)(C)O` the same measures were 6000 nM, 3000 nM and 78%.
Consider `CC(C)[C@@H](OC(=O)N(C)C)[C@H]1C[C@@H](C)[C@H]2[C@H](O1)[C@H](O)[C@@]1(C)[C@@H]3CC[C@H]4C(C)(C)[C@@H](O)CC[C@@]45C[C@@]35CC[C@]21C`, for which the half-maximal inhibitory concentration (IC50) in series [4] stood at 10000 nM; in series [3], 1000 nM. Further, in series [5], the remaining at 1 h, 1 µM came out at 81%.
Taken in the same sequence, the figures for `CNC(=O)O[C@H](C(C)C)[C@H]1C[C@@H](C)[C@H]2[C@H](O1)[C@H](O)[C@@]1(C)[C@@H]3CC[C@H]4C(C)(C)[C@@H](O)CC[C@@]45C[C@@]35CC[C@]21C` were 8500 nM, 890 nM and 96%.
Regarding `CO[C@@H]([C@H]1C[C@@H](C)[C@H]2[C@H](O1)[C@H](O)[C@@]1(C)[C@@H]3CC[C@H]4C(C)(C)[C@@H](O[C@H]5CN(C6COC6)CCO5)CC[C@@]45C[C@@]35CC[C@]21C)C(C)(C)O`, the IC50 was determined as 9900 nM in series [4] and 690 nM in series [3]. Also, in series [5], the remaining at 1 h, 1 µM turned out to be 93%.
Turning to `CCO[C@H](C(C)C)[C@H]1C[C@@H](C)[C@H]2[C@H](O1)[C@H](O)[C@@]1(C)[C@@H]3CC[C@H]4C(C)(C)[C@@H](O)CC[C@@]45C[C@@]35CC[C@]21C`, in series [3], the 50% inhibitory concentration (IC50) worked out at 4400 nM. For the same compound, in series [5], the remaining at 1 h, 1 µM came out at 85%.
As to `CC(=O)O[C@@H]([C@H]1C[C@@H](C)[C@H]2[C@H](O1)[C@H](O)[C@@]1(C)[C@@H]3CC[C@H]4C(C)(C)[C@@H](OC(=O)N5CCOCC5)CC[C@@]45C[C@@]35CC[C@]21C)C(C)(C)O`, the IC50 in series [4] was found to be 14000 nM; in series [3], 310 nM. The remaining at 1 h, 1 µM in series [5] was found to be 2%.
Taken in the same sequence, the figures for `CC(C)[C@@H](OC(=O)N(C)C)[C@H]1C[C@@H](C)[C@H]2[C@H](O1)[C@H](O)[C@@]1(C)[C@@H]3CC[C@H]4C(C)(C)[C@@H](OC(=O)NC5CNC5)CC[C@@]45C[C@@]35CC[C@]21C` were 9500 nM, 300 nM and 113%.
Take `CC(=O)O[C@@H]([C@H]1C[C@@H](C)[C@H]2[C@H](O1)[C@H](O)[C@@]1(C)[C@@H]3CC[C@H]4C(C)(C)[C@@H](OC(N)=O)CC[C@@]45C[C@@]35CC[C@]21C)C(C)(C)O`: in series [1], the Activity turned out to be 37%. Also, the IC50 in series [3] came out at 200 nM.
As for `CC(=O)O[C@@H]([C@H]1C[C@@H](C)[C@H]2[C@H](O1)[C@H](O)[C@@]1(C)[C@@H]3CC[C@H]4C(C)(C)[C@@H](OC(=O)N5CCC5)CC[C@@]45C[C@@]35CC[C@]21C)C(C)(C)O`, the IC50 stood at 15000 nM in series [4] and 510 nM in series [3]. Further, in series [5], the remaining at 1 h, 1 µM was determined as 17%.
Take `CC(C)[C@@H](OC(=O)N1CCC1)[C@H]1C[C@@H](C)[C@H]2[C@H](O1)[C@H](O)[C@@]1(C)[C@@H]3CC[C@H]4C(C)(C)[C@@H](OC(=O)N5CCOCC5)CC[C@@]45C[C@@]35CC[C@]21C`: the results for the IC50 in series [4] and in series [3] were 11000 nM and 360 nM, respectively. For the same compound, the Stability entry in series [2] is listed as “Stable”. In series [5], the remaining at 1 h, 1 µM was 104%.
Regarding `CNC(=O)OC[C@H]1C[C@@H](C)[C@H]2[C@H](O1)[C@H](O)[C@@]1(C)[C@@H]3CC[C@H]4C(C)(C)[C@@H](O[C@H]5CN(C(=O)CC6CC6)CCO5)CC[C@@]45C[C@@]35CC[C@]21C`, the IC50 in series [4] was determined as 81000 nM; in series [3] it was 350 nM. Besides, the remaining at 1 h, 1 µM in series [5] worked out at 81%.
Turning to `CCO[C@@H]([C@H]1C[C@@H](C)[C@H]2[C@H](O1)[C@H](O)[C@@]1(C)[C@@H]3CC[C@H]4C(C)(C)[C@@H](OC(N)=O)CC[C@@]45C[C@@]35CC[C@]21C)C(C)(C)O`, the IC50 came to 3900 nM in series [4] and 210 nM in series [3]. Further, in series [2], the Stability result is given as “Stable”. Also, the remaining at 1 h, 1 µM in series [5] was 116%.
As to `CNC(=O)O[C@H](C(C)C)[C@H]1C[C@@H](C)[C@H]2[C@H](O1)[C@H](O)[C@@]1(C)[C@@H]3CC[C@H]4C(C)(C)[C@@H](O[C@H]5CNCCO5)CC[C@@]45C[C@@]35CC[C@]21C`, the IC50 was found to be 4300 nM in series [4] and 480 nM in series [3]. In series [5], the remaining at 1 h, 1 µM turned out to be 95%.
For `CC(C)[C@@H](OC(=O)N(C)C)[C@H]1C[C@@H](C)[C@H]2[C@H](O1)[C@H](O)[C@@]1(C)[C@@H]3CC[C@H]4C(C)(C)[C@@H](O[C@H]5CNCCO5)CC[C@@]45C[C@@]35CC[C@]21C` the same measures were 5900 nM, 580 nM and 114%.
For `CC(C)[C@@H](OC(N)=O)[C@H]1C[C@@H](C)[C@H]2[C@H](O1)[C@H](O)[C@@]1(C)[C@@H]3CC[C@H]4C(C)(C)[C@@H](OC(N)=O)CC[C@@]45C[C@@]35CC[C@]21C` the same measures were 1200 nM, 700 nM and 103%.
As to `CCO[C@@H]([C@H]1C[C@@H](C)[C@H]2[C@H](O1)[C@H](O)[C@@]1(C)[C@@H]3CC[C@H]4C(C)(C)[C@@H](OC(=O)NC5CNC5)CC[C@@]45C[C@@]35CC[C@]21C)C(C)(C)O`, the IC50 in series [4] came out at 1900 nM; in series [3], 53 nM. The Stability result in series [2] was “Stable”. Further, in series [5], the remaining at 1 h, 1 µM stood at 92%.
Regarding `CC(C)[C@@H](OC(N)=O)[C@H]1C[C@@H](C)[C@H]2[C@H](O1)[C@H](O)[C@@]1(C)[C@@H]3CC[C@H]4C(C)(C)[C@@H](O[C@H]5CNCCO5)CC[C@@]45C[C@@]35CC[C@]21C`, the IC50 worked out at 1700 nM in series [4] and 650 nM in series [3]. Moreover, the remaining at 1 h, 1 µM in series [5] is 108%.
For `CC(=O)O[C@H](C(C)C)[C@H]1C[C@@H](C)[C@H]2[C@H](O1)[C@H](O)[C@@]1(C)[C@@H]3CC[C@H]4C(C)(C)[C@@H](O)CC[C@@]45C[C@@]35CC[C@]21C` the same measures were 7500 nM, 780 nM and 0%.
Take `C[C@@H]1C[C@H](COC(N)=O)O[C@H]2[C@H]1[C@@]1(C)CC[C@@]34C[C@@]35CC[C@H](O[C@H]3CN(C(=O)CC6CC6)CCO3)C(C)(C)[C@@H]5CC[C@H]4[C@]1(C)[C@H]2O`: the IC50 in series [4] came out at 35000 nM; in series [3], 840 nM. In series [5], the remaining at 1 h, 1 µM worked out at 77%.
On to `CCO[C@@H]([C@H]1C[C@@H](C)[C@H]2[C@H](O1)[C@H](O)[C@@]1(C)[C@@H]3CC[C@H]4C(C)(C)[C@@H](O[C@H]5CN(CCO)CCO5)CC[C@@]45C[C@@]35CC[C@]21C)C(C)(C)O`, for which the IC50 in series [4] was determined as 3700 nM; in series [3] it was 260 nM. Further, the Stability result in series [2] is “Stable”.
As to `CCO[C@@H]([C@H]1C[C@@H](C)[C@H]2[C@H](O1)[C@H](O)[C@@]1(C)[C@@H]3CC[C@H]4C(C)(C)[C@@H](O)CC[C@@]45C[C@@]35CC[C@]21C)C(C)(C)O`, the values for the IC50 in series [4] and in series [3] were 5500 nM and 350 nM, respectively. Also, the remaining at 1 h, 1 µM in series [5] came out at 100%.
